Test results taken from PubChem BioAssay.
Records with an inconclusive call do not appear. The source made the active and inactive calls.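 The calls were made as follows, unless noted: active = inhibition over a set limit, the all-compound mean plus 3 SD, in both replicate runs; inconclusive = over that limit in just one replicate run; inactive = at or under that limit in both runs.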

Assays:
[1] = OD615 S. cerevisiae growth inhibition, permissive medium, pilot counter-assay, permissive growth control for S. cerevisiae lifespan shortening project (AID 705;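 active = growth inhibition above 25% in both replicates, a cutoff set 3 SD above the mean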); conditions: OD615, 24 h, at 10 µM, hits give high values
Method in brief: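 Test system: Saccharomyces cerevisiae strain carrying genetically modified DeaD replicative-lifespan system; buffer or medium: SC raffinose/galactose permissive medium; dosing: one dose 10 µM, DMSO 0.25% final; times: 24 h exposure, 30 °C; measured by: OD at 615 nm; read-out basis: growth inhibition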

[2] = Restrictive medium S. cerevisiae growth inhibition, OD615, pilot screen of yeast lifespan reduction project, restrictive growth control (AID 706;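 active = growth inhibition above a set limit, 3 SD over mean compound inhibition, in both replicates, cut at about 43% in these data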;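 also: modified DeaD lifespan yeast strain shifted to restrictive glucose medium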); conditions: OD615, 48 h, at 10 µM, hits give high values
Method in brief: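 material = engineered S. cerevisiae DeaD strain | buffer or medium = glucose-based CSMM-D restrictive medium | dosing = one concentration, 10 µM final, 0.25% DMSO | schedule = 4 h pre-growth plus 48 h compound exposure, 30 °C | detection = OD615 absorbance reading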

[3] = viability gain of MRP-1-high H69AR cells under doxorubicin, pilot screen, MRP-1 activator project, CellTiter-Glo, duplicate (AID 807;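 active = viability increase at or above a cutoff of the median across tested compounds plus 3 SD, cut at about 8.5% in these data, passing the limit was not always enough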;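 also: compound pretreatment 18-22 h then 72 h combined with doxorubicin; 0% = doxorubicin alone and 100% = vehicle without doxorubicin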); conditions: H69AR viability with doxorubicin, CellTiter-Glo luminescence; at 10 µM; hits give high values
[4] = growth suppression of beta-catenin knockout HCT116, pilot screen, human colon tumor cells (AID 823;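 active = cell viability at or below a set limit in both duplicate runs, the limit being the all-compound median minus 4 SD, cut at about 23% in these data, passing the limit was not always enough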;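 also: 0% = wells killed by 20 µM Hyamine and 100% = untreated DMSO cell wells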); conditions: CellTiter-Glo, 60 h, at 10 µM, hits give low values
[5] = growth suppression of PTEN-deleted HCT116, pilot screen, cell-based, HCT116 clonal line, CellTiter-Glo (AID 824;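 active = viability at or below 27.92% in each of two runs, the all-compound median minus 4 SD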;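 also: 0% = 20 µM Hyamine control and 100% = vehicle cell control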); conditions: 60 h, at 10 µM, hits give low values
[6] = inhibitors of the yeast RAM network, pilot screen, dse1pr::URA3 reporter, 5-FOA selection (AID 869);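 also: 0% = DMSO wells with no growth and 100% = 10 µM 1-NA-PP1 with full growth; RAM network block rescues cells from 5-FOA so hits raise OD615 growth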; conditions: S. cerevisiae dse1pr::URA3 5-FOA growth, OD615, 2 d; at 10 µM; hits give high values; strain carries analog-sensitive mutant Cbk1 kinase
[7] = RAM signaling pathway blockade in yeast – S. cerevisiae, Pdr1DBD-CYC8 efflux-inhibited sensitized strain, primary screen (AID 1298;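 active = RAM network inhibition above 8.4% in each of two replicates, 3 SD over the compound average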;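 also: 0% = DMSO untreated cells without growth and 100% = 10 µM 1-NA-PP1 full growth; higher means more yeast growth rescued from 5-FOA killing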); conditions: S. cerevisiae cbk1-as DSE1-URA3 strain, 5-FOA growth OD615, 2 d; at 50 µM; hits give high values

Cc1ccc(N(CC(=O)NCc2cccnc2)S(C)(=O)=O)cc1C
inactive: growth inhibition [1] -8.32% | growth inhibition [2] -10.2% | viability increase [3] -2.97% | viability [4] 97.3% | viability [5] 98.8% | inhibition [6] 0.71% | RAM network inhibition [7] 2.28%

CCOc1ncccc1C(=O)OCC(=O)Nc1cc(C(=O)OC)ccc1C(=O)OC
inactive: growth inhibition [1] -16.9% | growth inhibition [2] -12.9% | viability increase [3] -2.69% | viability [4] 90.1% | viability [5] 92.4% | inhibition [6] 2.11% | RAM network inhibition [7] 5.66%

Cc1ccccc1-c1nc(CS(=O)CC(=O)NCCN2CCOCC2)c(C)o1 (configuration not stated)
inactive: growth inhibition [1] 0.43% | growth inhibition [2] 1.41% | viability increase [3] -1.4% | viability [4] 101% | viability [5] 91.2% | inhibition [6] 1.11% | RAM network inhibition [7] 9.97%

CCOc1cc(N2CCOCC2)c(OCC)cc1NC(=O)c1cc(-c2ccco2)nc2ccccc12
inactive: growth inhibition [1] 1.62% | growth inhibition [2] -4.63% | viability increase [3] -5.6% | viability [4] 65.4% | viability [5] 60.8% | inhibition [6] 0.475% | RAM network inhibition [7] 6.51%

CCc1ccc2[nH]cc(C(=O)OCCOC)c(=O)c2c1
inactive: growth inhibition [1] -19.9% | growth inhibition [2] 0.075% | viability increase [3] -1.15% | viability [4] 88% | viability [5] 87.5% | inhibition [6] 1.91% | RAM network inhibition [7] 1.6%

c1ccc2[nH]c(SCCN3CCOCC3)nc2c1
inactive: growth inhibition [1] -2.45% | growth inhibition [2] 8.19% | viability increase [3] -1.11% | viability [4] 98.9% | viability [5] 104% | inhibition [6] -0.025% | RAM network inhibition [7] 1.35%

Oc1cnn(-c2ccccc2)c1
inactive: growth inhibition [1] -0.88% | growth inhibition [2] 3.54% | viability increase [3] -5.6% | viability [4] 92.8% | viability [5] 94.3% | inhibition [6] 0.91% | RAM network inhibition [7] -0.83%

O=C(CCCC(=O)OCC(F)(F)C(F)F)Nc1nccs1
inactive: growth inhibition [1] -7.96% | growth inhibition [2] 8.98% | viability increase [3] -0.61% | viability [4] 101% | viability [5] 102% | inhibition [6] 1.56% | RAM network inhibition [7] -0.01%

CCOC(=O)c1ccccc1Nc1cc(C)nc2nc(C)nn12
inactive: growth inhibition [1] -4.38% | growth inhibition [2] 9.16% | viability increase [3] -5.14% | viability [4] 97.6% | viability [5] 93% | inhibition [6] 1.52% | RAM network inhibition [7] 1.2%

COc1ccc(Cl)cc1S(=O)(=O)N1CCN(C)CC1
inactive: growth inhibition [1] 1.3% | growth inhibition [2] -7.12% | viability increase [3] -2.26% | viability [4] 100% | viability [5] 86.8% | inhibition [6] 1.67% | RAM network inhibition [7] 5.97%

CCc1nnc(NC(=O)c2ccc(OC)cc2OC)s1
inactive: growth inhibition [1] 16.6% | growth inhibition [2] 3.21% | viability increase [3] -1.32% | viability [4] 109% | viability [5] 102% | inhibition [6] 1.68% | RAM network inhibition [7] 2.76%

COc1ccc(CCN=C2SCC(=O)N2C)cc1OC
inactive: growth inhibition [1] 3.32% | growth inhibition [2] 1.86% | viability increase [3] -0.79% | viability [4] 102% | viability [5] 97% | inhibition [6] 2.14% | RAM network inhibition [7] 6.13%

O=c1[nH]c(NCCCO)nc2c1C1(CCCC1)Cc1ccccc1-2
inactive: growth inhibition [1] -1.02% | growth inhibition [2] -4.91% | viability increase [3] -0.94% | viability [4] 97.1% | viability [5] 96.2% | inhibition [6] -0.175% | RAM network inhibition [7] 6.67%

Cc1c(C(=O)N2CCN(CCc3ccccc3)CC2)oc2ccccc12
inactive: growth inhibition [1] -0.01% | growth inhibition [2] 7.52% | viability increase [3] -1.75% | viability [4] 100% | viability [5] 94.7% | inhibition [6] 0.455% | RAM network inhibition [7] 1.34%

CCSc1nnc(NC(=O)CC)s1
inactive: growth inhibition [1] -14.2% | growth inhibition [2] -13.4% | viability increase [3] 1.42% | viability [4] 106% | viability [5] 99% | inhibition [6] 1.21% | RAM network inhibition [7] -0.32%

CCN(CC)CCCNc1nc2ccccc2[nH]1
inactive: growth inhibition [1] -4% | growth inhibition [2] -5.4% | viability increase [3] -0.63% | viability [4] 99% | viability [5] 98.3% | inhibition [6] 0.52% | RAM network inhibition [7] 4.31%

CCOC(=O)c1nnn(-c2nonc2N)c1CN(C)Cc1ccccc1
inactive: growth inhibition [1] -7.27% | growth inhibition [2] -11.5% | viability increase [3] -4.12% | viability [4] 84% | viability [5] 88.1% | inhibition [6] 2.05% | RAM network inhibition [7] 4.2%

CN(CCCNC(=O)Cn1cc2c(n1)CCCC2)C1CCCCC1
inactive: growth inhibition [1] -2.1% | growth inhibition [2] -0.155% | viability increase [3] -3.43% | viability [4] 99.2% | viability [5] 90.2% | inhibition [6] -1.29% | RAM network inhibition [7] 1.23%

Cc1ccc2cc(CCNC(=O)C3CCCC3)c(=O)[nH]c2c1
inactive: growth inhibition [1] -7.07% | growth inhibition [2] -9.72% | viability increase [3] 1.09% | viability [4] 107% | viability [5] 98.2% | inhibition [6] 3.17% | RAM network inhibition [7] 4.58%

Nc1nc(N2CCOCC2)nc(N(c2ccccc2)c2ccccc2)n1
inactive: growth inhibition [1] -17.1% | growth inhibition [2] -9.3% | viability increase [3] -1.89% | viability [4] 107% | viability [5] 92.4% | inhibition [6] 1.93% | RAM network inhibition [7] 1.9%

Cc1cc(C)n(-c2nc(NC(C)(C)C)nc(NC(C)(C)C)n2)n1
inactive: growth inhibition [1] -11.5% | growth inhibition [2] 11.4% | viability increase [3] -2.08% | inhibition [6] 2.85% | RAM network inhibition [7] 5.62%
active: viability [4] 8.58% | viability [5] 11.2%

Cn1c(C(=O)N2CCN(c3ccccc3F)CC2)cc2c(=O)n(C)c3ccccc3c21
inactive: growth inhibition [1] -2.8% | growth inhibition [2] -4.68% | viability increase [3] -2.61% | viability [4] 100% | viability [5] 98.6% | inhibition [6] 2.54% | RAM network inhibition [7] 1.59%

O=C(Cn1cc2c(n1)CCCC2)NC1CCCCCC1
inactive: growth inhibition [1] 4.4% | growth inhibition [2] 2.47% | viability increase [3] -1.14% | viability [4] 99.2% | viability [5] 93.6% | inhibition [6] 0.485% | RAM network inhibition [7] 2.95%

O=C1Nc2ccc(S(=O)(=O)N3CCCC3C(=O)O)c3cccc1c23 (configuration not stated)
inactive: growth inhibition [1] 1.8% | growth inhibition [2] -5.75% | viability increase [3] -2.22% | viability [4] 92.8% | viability [5] 96.8% | inhibition [6] 0.57% | RAM network inhibition [7] 0.21%

CCOc1cccc(=O)c2c(C)n(Cc3ccco3)c(C)c12
inactive: growth inhibition [1] -12.4% | growth inhibition [2] -8% | viability increase [3] -3.8% | viability [4] 92.1% | viability [5] 84.9% | inhibition [6] 0.975% | RAM network inhibition [7] -0.46%

COCCCN1C(=O)C(O)=C(C(=O)c2ccc(C)o2)C1c1cccc(Br)c1 (configuration not stated)
inactive: growth inhibition [1] -10.6% | growth inhibition [2] -3.15% | viability increase [3] -0.41% | viability [4] 106% | viability [5] 106% | inhibition [6] -0.2% | RAM network inhibition [7] 4.3%

O=C(CSc1ncnc2c1oc1ccccc12)NCc1ccc(F)cc1
inactive: growth inhibition [1] -0.505% | growth inhibition [2] -4.67% | viability increase [3] -3.33% | viability [4] 68.6% | viability [5] 81% | inhibition [6] -0.055% | RAM network inhibition [7] -2.13%

CN1C(=O)/C(=C2\SC(=S)N(C(CCC(=O)O)C(=O)O)C2=O)c2ccccc21 (configuration not stated)
inactive: growth inhibition [1] 2.35% | growth inhibition [2] -1.85% | viability increase [3] -2.67% | viability [4] 107% | viability [5] 98.8% | inhibition [6] 1.11% | RAM network inhibition [7] 0.96%

CCOC(=O)C1CCCN(C(=O)Cn2ncc3c(=O)oc4ccc(C)cc4c32)C1 (configuration not stated)
inactive: growth inhibition [1] -11.9% | growth inhibition [2] -24.9% | viability increase [3] -1.41% | viability [4] 106% | viability [5] 95% | inhibition [6] 2.19% | RAM network inhibition [7] 3.43%

CCSc1nnc(-c2ccc(Cl)cc2Cl)o1
inactive: growth inhibition [1] -10.3% | growth inhibition [2] -5.92% | viability increase [3] -5.13% | viability [4] 83.5% | viability [5] 85.4% | inhibition [6] 1.65% | RAM network inhibition [7] 2.2%

CC1(C)Cc2ccccc2-c2nc(NCCO)n(-c3ccccc3)c(=O)c21
inactive: growth inhibition [1] -7.5% | growth inhibition [2] -15.2% | viability increase [3] -2.92% | viability [4] 84.8% | viability [5] 83% | inhibition [6] -0.14% | RAM network inhibition [7] 3.93%

CC(=O)c1c(C)nn(C(=O)c2cccs2)c1C
inactive: growth inhibition [1] 1.07% | growth inhibition [2] 5.09% | viability increase [3] -0.49% | viability [4] 91% | viability [5] 106% | inhibition [6] 1.89% | RAM network inhibition [7] -0.62%

Cc1ccc(C(=O)NCc2ccc3c(c2)OCO3)cc1N1CCCC1=O
inactive: growth inhibition [1] 5.69% | growth inhibition [2] 4.36% | viability increase [3] -1.36% | viability [4] 91.7% | viability [5] 98.2% | inhibition [6] 0.635% | RAM network inhibition [7] 4.17%

Cc1noc(C)c1CSCC(=O)OCC(=O)NC1CCCCC1
inactive: growth inhibition [1] -9% | growth inhibition [2] 2.07% | viability increase [3] 0.39% | viability [4] 97.1% | viability [5] 99.3% | inhibition [6] 0.26% | RAM network inhibition [7] 2.57%

O=S(=O)(CCc1ccccc1)N1CCOCC1
inactive: growth inhibition [1] 1.85% | growth inhibition [2] -1.08% | viability increase [3] -1.35% | viability [4] 106% | viability [5] 103% | inhibition [6] 0.8% | RAM network inhibition [7] 2.83%

Cn1c(Cn2c(=O)sc3ccccc32)nnc1SCC(=O)N1CCN(c2ccccc2)CC1
inactive: growth inhibition [1] 0.845% | growth inhibition [2] 24.3% | viability increase [3] -0.95% | viability [4] 100% | viability [5] 96.6% | inhibition [6] 0.04% | RAM network inhibition [7] 3.66%
